Test results from paper PMC2216779 (The Journal of General Physiology, 1993).
“And” between values parts separate entries of the source, which are not always exact repeats. Equal values may be shown once. Read-outs that look alike come from different tables or passages of the source. Values belong to the compound of their own block, whether it stands above or below them.

Key:
[1] = target: T1, chloride transport in human red blood cells; capnophorin (band 3 or AE1) (Homo sapiens, UniProt P02730); assay: 36Cl- efflux; type: cell-based; settings: 38C
T1 sequence (P02730 1-911): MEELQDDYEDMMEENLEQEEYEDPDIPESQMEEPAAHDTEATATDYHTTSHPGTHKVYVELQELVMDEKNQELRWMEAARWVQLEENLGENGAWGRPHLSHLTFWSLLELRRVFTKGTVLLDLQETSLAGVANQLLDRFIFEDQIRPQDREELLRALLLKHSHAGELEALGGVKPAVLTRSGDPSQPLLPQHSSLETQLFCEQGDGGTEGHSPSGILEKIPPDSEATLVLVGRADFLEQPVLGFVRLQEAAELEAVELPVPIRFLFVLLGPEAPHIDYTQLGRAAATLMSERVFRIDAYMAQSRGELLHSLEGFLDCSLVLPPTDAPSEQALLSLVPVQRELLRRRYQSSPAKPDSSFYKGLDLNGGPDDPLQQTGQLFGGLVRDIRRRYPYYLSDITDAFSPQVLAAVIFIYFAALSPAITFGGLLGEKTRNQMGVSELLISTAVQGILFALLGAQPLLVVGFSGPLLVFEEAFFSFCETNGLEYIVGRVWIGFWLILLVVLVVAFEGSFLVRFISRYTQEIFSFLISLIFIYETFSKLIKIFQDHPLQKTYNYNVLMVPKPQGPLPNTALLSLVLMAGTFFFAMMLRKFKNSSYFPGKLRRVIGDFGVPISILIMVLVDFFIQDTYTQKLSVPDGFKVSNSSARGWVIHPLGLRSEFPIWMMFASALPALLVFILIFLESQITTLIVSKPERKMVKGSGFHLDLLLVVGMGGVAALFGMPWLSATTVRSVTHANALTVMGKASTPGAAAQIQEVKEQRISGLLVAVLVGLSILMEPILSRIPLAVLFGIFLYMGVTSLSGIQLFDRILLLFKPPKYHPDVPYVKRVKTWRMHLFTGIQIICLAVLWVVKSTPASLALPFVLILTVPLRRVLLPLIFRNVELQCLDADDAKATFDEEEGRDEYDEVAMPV
Procedure, shortened: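 Fresh heparinized human blood washed four times in medium A (150 mM KCl, 0.5–2 mM KH2PO4, pH 7.2), buffy coat removed. Covalent labelling: ~50% hematocrit, 50 µM DIDS, 38°C, 45 min, then washes in medium A. Cells loaded with 3.7–18.5 kBq 36Cl per ml suspension and packed. Tracer efflux measured at 38°C, pH 7.2, by Millipore-Swinnex filtration or continuous flow tube. Rate constant taken from extracellular radioactivity over time, corrected for trapped isotope.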

[2] = tested on: residual chloride transport in DIDS-C human red blood cells; assay: 36Cl- efflux in DIDS-C cells; type: cell-based
[3] = tested on: chloride conductance of the human red cell membrane; assay: Conductance studies of net; type: cell-based; settings: 16 µM DIDS; calculated from Bennekou and Stampe (1988) data
[4] = tested on: chloride conductance of the human red cell membrane; settings: ref Bennekou and Stampe (1988); cited from earlier work
[5] = tested on: band 3 protein, DIDS binding site; settings: cited from earlier work
[6] = target: human erythrocyte anion transporter; settings: read-out: Dissociation constant of DNDS binding, ref Frohlich (1982), cited from earlier work

Chloride efflux after DIDS binding procedure performed once ([1]; 50 µM DIDS, 45 min, n = 10): 96.3 [SD-+ 8.1] pmol cm-2 s-1
Chloride efflux after DIDS binding procedure performed twice ([1]; 50 µM DIDS, 45 min, n = 10): 94.1 [SD ~ 11.0] pmol cm-2 s-1
Irreversible inhibition of chloride transport by maximum covalent DIDS binding ([1]; DIDS-C cells vs control cells, pH 7.2): 99.8%
Half-time for chloride tracer efflux in DIDS-C cells ([1]; found experimentally): 29 s
Compound: O=S(=O)(O)c1cc(N=C=S)ccc1C=Cc1ccc(N=C=S)cc1S(=O)(=O)O [DIDS, 4,4'-diisothiocyanostilbene-2,2'-disulfonic acid]
Chloride self-exchange flux in DIDS-C cells ([1]; covalently bound DIDS, pH 7.2, n = 30): 106 pmol cm-2 s-1 and 106 (SD + 17) pmol cm-2 s-1
Chloride flux in DIDS-CR cells ([2]; covalent DIDS + 50 µM DIDS in flux medium, 38C, pH 7.2, n = 15): 0.60 [SD -- 0,16] pmol cm-2 s-1
Reduction of conductive component of chloride efflux [3]: 96.4%
Reduction of conductive component of chloride efflux, fold [3]: 28 times
Inhibition of conductive flow of chloride [4]: ~ 100%
Half-time for irreversible DIDS binding ([5]; 0C, ref Janas et al., 1989): ~ 3 h
Time constant 1/k of irreversible DIDS binding ([5]; 38C, ref Janas et al., 1989): 2.2 rain

Compound: O=[N+]([O-])c1ccc(C=Cc2ccc([N+](=O)[O-])cc2S(=O)(=O)O)c(S(=O)(=O)O)c1 [DNDS, 4,4'-dinitrostilbene-2,2'-disulfonate]
Kd ([6]; 0C): 84 nM
Kd ([6]; 10C): 86 nM
Kd ([6]; 20C): 90 nM

Compound: O=S(=O)(O)c1cc(N=C=S)ccc1CCc1ccc(N=C=S)cc1S(=O)(=O)O [H2DIDS, 4,4'-diisothiocyano-dihydrostilbene-2,2'-disulfonic acid]
Rate of binding to the DIDS binding site relative to DIDS ([5]; 0C, ref Shami, Rothstein, and Knauf, 1978): binds much faster than DIDS

Compound: CC(C)[C@@H]1NC(=O)[C@H](C)OC(=O)[C@@H](C(C)C)NC(=O)[C@@H](C(C)C)OC(=O)[C@H](C(C)C)NC(=O)[C@H](C)OC(=O)[C@@H](C(C)C)NC(=O)[C@@H](C(C)C)OC(=O)[C@H](C(C)C)NC(=O)[C@H](C)OC(=O)[C@@H](C(C)C)NC(=O)[C@@H](C(C)C)OC1=O [valinomycin]
Effect on initial 36Cl influx rate ([2]; valinomycin 1 µM, extracellular chloride < 1 mM): no detectable effect
